Measurements: ChEMBL document CHEMBL1127548, “N-benzylnaltrindoles as long-acting delta-opioid receptor antagonists” (J Med Chem, 1994)

Assays:
[1] = target: Opioid receptors; mu & delta (Homo sapiens) (UniProt P41143+P35372); assay: Selectivity ratio is the ratio between delta and mu receptor; assay type: protein assay
How it was run: (§1)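 Selectivity ratio is the DADLE IC50 ratio divided by the morphine (δ/μ) or ethylketazocine (δ/κ) IC50 ratio. These IC50 ratios come from smooth muscle with 100 nM antagonist, 15 min. A value of 1 was used wherever an IC50 ratio was <1.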

[2] = target: Delta-type opioid receptor (Mus musculus) (UniProt P32300); assay: Antagonist potency was determined using D-Ala2, D-Leu5 enkephalin28 (DADLE) at delta-opioid receptor in mouse vas deferens (MVD); IC50 ratio; assay type: functional
Delta-type opioid receptor (Mus musculus), sequence (P32300 whole entry): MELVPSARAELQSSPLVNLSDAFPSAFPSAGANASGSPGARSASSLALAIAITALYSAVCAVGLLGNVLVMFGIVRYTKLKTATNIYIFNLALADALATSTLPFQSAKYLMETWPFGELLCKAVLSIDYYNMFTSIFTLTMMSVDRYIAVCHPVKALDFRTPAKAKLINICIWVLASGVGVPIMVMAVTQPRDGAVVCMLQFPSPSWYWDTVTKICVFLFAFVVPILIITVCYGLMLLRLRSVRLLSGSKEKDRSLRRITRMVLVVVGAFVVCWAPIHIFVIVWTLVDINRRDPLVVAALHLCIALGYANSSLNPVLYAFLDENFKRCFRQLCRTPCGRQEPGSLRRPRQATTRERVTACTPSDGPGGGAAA
How it was run: (§2)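 Electrically stimulated tissue: agonists were morphine (μ) and ethylketazocine (κ) in guinea pig ileal longitudinal muscle, and DADLE (δ) in mouse vas deferens. Antagonist at 100 nM was incubated 15 min. IC50 ratio is agonist IC50 with antagonist divided by control IC50 in the same preparation, n ≥ 3, ±SE.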

[3] = target: Kappa-type opioid receptor (Cavia porcellus) (UniProt P41144); assay: Antagonist potency was determined using ethylketazocine at kappa-opioid receptor in electrically stimulated guinea pig ileal longitudinal muscle (GPI); IC50 ratio; assay type: functional; how it was run: as §2
Kappa-type opioid receptor (Cavia porcellus), sequence (P41144 whole entry): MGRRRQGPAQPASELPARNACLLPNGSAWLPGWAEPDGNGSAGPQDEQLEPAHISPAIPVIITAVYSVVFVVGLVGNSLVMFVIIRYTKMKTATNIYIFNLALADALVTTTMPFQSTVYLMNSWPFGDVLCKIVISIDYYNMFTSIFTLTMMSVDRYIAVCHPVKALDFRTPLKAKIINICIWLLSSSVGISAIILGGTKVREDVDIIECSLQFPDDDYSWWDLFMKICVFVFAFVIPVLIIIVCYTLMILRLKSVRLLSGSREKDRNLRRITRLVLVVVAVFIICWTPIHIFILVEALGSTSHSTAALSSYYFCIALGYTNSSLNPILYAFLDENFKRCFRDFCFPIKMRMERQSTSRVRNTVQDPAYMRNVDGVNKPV

[4] = target: Delta-type opioid receptor (Mus musculus) (UniProt P32300); assay: Antagonist potency was determined using […] in delta2-opioid receptor by icv administration in mouse after 24 hr; ED50 ratio; assay type: functional, organism-based
How it was run: (§3)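 Mouse abdominal stretch antinociception assay. Antagonist was given icv at 5 nmol, with agonists tested 24 h later. DSLET and DPDPE were given icv; morphine and U50488 were given sc. ED50 ratio is agonist ED50 with antagonist divided by control ED50, with 95% confidence limits.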

[5] = target: Kappa-type opioid receptor (Mus musculus) (UniProt P33534); assay: Antagonist potency was determined using U-50,488 in kappa-opioid receptor by icv administration in mouse after 24 hr; ED50 ratio; assay type: functional, organism-based; how it was run: as §3
Kappa-type opioid receptor (Mus musculus), sequence (P33534 whole entry): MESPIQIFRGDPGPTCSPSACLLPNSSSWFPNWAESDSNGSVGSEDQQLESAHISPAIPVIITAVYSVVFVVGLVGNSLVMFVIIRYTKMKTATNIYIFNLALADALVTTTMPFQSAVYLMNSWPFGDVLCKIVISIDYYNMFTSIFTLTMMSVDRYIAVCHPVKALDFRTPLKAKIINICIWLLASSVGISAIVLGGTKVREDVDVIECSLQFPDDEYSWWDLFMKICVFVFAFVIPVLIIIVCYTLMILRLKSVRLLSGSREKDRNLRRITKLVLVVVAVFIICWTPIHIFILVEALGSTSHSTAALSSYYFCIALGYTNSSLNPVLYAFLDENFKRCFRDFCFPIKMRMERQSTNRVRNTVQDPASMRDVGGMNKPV

[6] = target: Opioid receptors; delta & kappa (Homo sapiens) (UniProt P41145+P41143); assay: Selectivity ratio is the ratio between delta and kappa receptor; assay type: protein assay; how it was run: as §1
Opioid receptors; delta & kappa (Homo sapiens), sequence (P41143 whole entry, looked up): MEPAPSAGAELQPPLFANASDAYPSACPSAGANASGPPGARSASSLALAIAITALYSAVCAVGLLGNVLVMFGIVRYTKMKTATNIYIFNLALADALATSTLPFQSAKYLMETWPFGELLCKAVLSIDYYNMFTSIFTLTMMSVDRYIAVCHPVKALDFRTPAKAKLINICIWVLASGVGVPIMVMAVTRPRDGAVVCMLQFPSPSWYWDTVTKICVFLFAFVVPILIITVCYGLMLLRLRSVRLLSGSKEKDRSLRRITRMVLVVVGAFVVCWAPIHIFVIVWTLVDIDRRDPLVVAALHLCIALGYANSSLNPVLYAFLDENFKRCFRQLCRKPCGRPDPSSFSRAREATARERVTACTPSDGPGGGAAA
Opioid receptors; delta & kappa (Homo sapiens), sequence (P41145 whole entry, looked up): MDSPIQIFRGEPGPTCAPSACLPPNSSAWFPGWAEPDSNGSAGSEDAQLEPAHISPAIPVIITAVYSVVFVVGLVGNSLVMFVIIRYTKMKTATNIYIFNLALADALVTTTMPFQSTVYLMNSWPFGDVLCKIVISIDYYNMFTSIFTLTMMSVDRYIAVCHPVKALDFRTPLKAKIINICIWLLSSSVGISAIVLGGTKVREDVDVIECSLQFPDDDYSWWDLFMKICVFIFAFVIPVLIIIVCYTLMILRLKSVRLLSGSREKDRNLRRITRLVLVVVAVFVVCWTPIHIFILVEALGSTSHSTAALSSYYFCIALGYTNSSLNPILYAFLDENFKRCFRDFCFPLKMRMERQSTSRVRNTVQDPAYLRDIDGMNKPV

[7] = target: Mu-type opioid receptor (Mus musculus) (UniProt P42866); assay: Antagonist potency was determined using morphine in mu-opioid receptor by icv administration in mouse after 24 hr; ED50 ratio; assay type: functional, organism-based; how it was run: as §3
Mu-type opioid receptor (Mus musculus), sequence (P42866 whole entry): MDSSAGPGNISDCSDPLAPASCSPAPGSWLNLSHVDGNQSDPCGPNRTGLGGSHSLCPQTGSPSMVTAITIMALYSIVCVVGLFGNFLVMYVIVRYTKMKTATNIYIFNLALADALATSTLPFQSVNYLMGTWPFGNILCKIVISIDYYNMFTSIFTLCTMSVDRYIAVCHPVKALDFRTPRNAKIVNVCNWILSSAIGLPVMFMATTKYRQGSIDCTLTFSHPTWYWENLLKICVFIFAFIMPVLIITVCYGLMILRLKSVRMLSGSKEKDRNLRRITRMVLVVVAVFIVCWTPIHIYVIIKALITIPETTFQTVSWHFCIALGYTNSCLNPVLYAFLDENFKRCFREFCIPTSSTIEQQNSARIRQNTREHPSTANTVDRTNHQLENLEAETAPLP

[8] = target: Mu-type opioid receptor (Cavia porcellus) (UniProt P97266); assay: Antagonist potency using morphine at mu-opioid receptor in electrically stimulated guinea pig ileal longitudinal muscle (GPI); IC50 ratio; assay type: functional; how it was run: as §2
Mu-type opioid receptor (Cavia porcellus), sequence (P97266 whole entry): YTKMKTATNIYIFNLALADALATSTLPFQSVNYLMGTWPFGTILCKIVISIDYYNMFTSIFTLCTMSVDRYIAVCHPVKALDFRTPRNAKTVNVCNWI

[9] = target: Delta-type opioid receptor (Mus musculus) (UniProt P32300); assay: Antagonist potency was determined using DPDPE in delta1-opioid receptor by icv administration in mouse after 24 hr; ED50 ratio; assay type: functional, organism-based; how it was run: as §3

Opioid receptors; mu & delta (Homo sapiens), sequence (P35372 whole entry, looked up): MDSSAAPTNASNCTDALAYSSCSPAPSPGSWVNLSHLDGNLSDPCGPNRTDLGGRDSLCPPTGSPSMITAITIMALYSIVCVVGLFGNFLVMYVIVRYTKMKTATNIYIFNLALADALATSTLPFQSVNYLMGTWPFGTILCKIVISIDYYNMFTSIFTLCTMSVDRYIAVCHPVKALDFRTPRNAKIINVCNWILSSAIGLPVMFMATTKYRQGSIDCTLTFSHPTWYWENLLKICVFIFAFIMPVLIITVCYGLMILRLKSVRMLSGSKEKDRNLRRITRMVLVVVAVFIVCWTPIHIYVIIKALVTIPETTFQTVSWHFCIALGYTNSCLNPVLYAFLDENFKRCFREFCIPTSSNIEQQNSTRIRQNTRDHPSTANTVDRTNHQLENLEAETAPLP
Opioid receptors; mu & delta (Homo sapiens), sequence (P41143 whole entry, looked up): as the sequence (P41143 whole entry, looked up) above

Row | Compound | Selectivity ratio [1] | Ratio [2] | Ratio [3] | Ratio [4] | Ratio [5] | Selectivity ratio [6] | Ratio [7] | Ratio [8] | Ratio [9]
1 | Nc1ccc(Cn2c3c(c4ccccc42)C[C@@]2(O)[C@H]4Cc5ccc(O)c6c5[C@@]2(CCN4CC2CC2)[C@H]3O6)cc1 | 106 | 288 | 1.5 | 5.9 | 0.64 | 188 | 1.1 | 2.7 | 
2 | Oc1ccc2c3c1O[C@H]1c4c(c5ccccc5n4Cc4c(F)c(F)c(F)c(F)c4F)C[C@@]4(O)[C@@H](C2)N(CC2CC2)CC[C@]314 | 37 | 52 | 0.7 |  |  | 52 |  | 1.4 | 
3 | O=[N+]([O-])c1ccccc1Cn1c2c(c3ccccc31)C[C@@]1(O)[C@H]3Cc4ccc(O)c5c4[C@@]1(CCN3CC1CC1)[C@H]2O5 | 13 | 31 | 0.8 |  |  | 31 |  | 2.3 | 
4 | Nc1cccc(Cn2c3c(c4ccccc42)C[C@@]2(O)[C@H]4Cc5ccc(O)c6c5[C@@]2(CCN4CC2CC2)[C@H]3O6)c1 | 111 | 148 | 1.5 |  |  | 100 |  | 1.3 | 
5 | Oc1ccc2c3c1O[C@H]1c4c(c5ccccc5n4Cc4ccccc4)C[C@@]4(O)[C@@H](C2)N(CC2CC2)CC[C@]314 | 131 | 208 | 0.4 | 10 | 0.77 | 208 | 1.2 | 1.6 | 1.3
6 | Nc1ccccc1Cn1c2c(c3ccccc31)C[C@@]1(O)[C@H]3Cc4ccc(O)c5c4[C@@]1(CCN3CC1CC1)[C@H]2O5 | 120 | 120 | 0.9 |  |  | 120 |  | 1 | 
7 | Oc1ccc2c3c1O[C@H]1c4[nH]c5ccccc5c4C[C@@]4(O)[C@@H](C2)N(CC2CC2)CC[C@]314 | 41 | 459 | 1.3 |  |  | 353 |  | 11.2 | 
8 | O=[N+]([O-])c1cccc(Cn2c3c(c4ccccc42)C[C@@]2(O)[C@H]4Cc5ccc(O)c6c5[C@@]2(CCN4CC2CC2)[C@H]3O6)c1 | 112 | 112 | 0.6 |  |  | 112 |  | 0.9 | 
9 | O=[N+]([O-])c1ccc(Cn2c3c(c4ccccc42)C[C@@]2(O)[C@H]4Cc5ccc(O)c6c5[C@@]2(CCN4CC2CC2)[C@H]3O6)cc1 | 38 | 38 | 0.4 |  |  | 38 |  | 0.5 | 
